According to ChEMBL document CHEMBL3045116, “Synthesis and biological evaluation of 2-(5-substituted-1-((diethylamino)methyl)-2-oxoindolin-3-ylidene)-N-substituted-hydrazinecarbothioamides” (Med Chem Res, 2013):
pEC50, pIC50: −log10 of the molar value.

Columns and labels:
Influenza B virus = assay: Antiviral activity against Influenza B virus infected in MDCK cells assessed as reduction of virus-induced cytopathic effect after 3 days by colorimetric formazan-based MTS assay; format: functional, organism-based; conditions: 72 h
Method in brief: (§1)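 Confluent cell monolayers were infected with 100 CCID50 of virus, and serial dilutions of compound were added at the time of infection.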

Influenza A virus H3N2 = assay: Antiviral activity against Influenza A virus H3N2 infected MDCK cells assessed as reduction of virus-induced cytopathic effect after 3 days by colorimetric formazan-based MTS assay; format: functional, organism-based; conditions: 72 h; method in brief: as §1
Human alphaherpesvirus 1 [1] = assay: Antiviral activity against Human herpesvirus 1 strain KOS infected human HEL cells assessed as reduction of virus-induced cytopathic effect after 3 days by colorimetric formazan-based MTS assay; format: functional, organism-based; conditions: Human alphaherpesvirus 1, KOS, 72 h; method in brief: as §1
Felid alphaherpesvirus 1 = assay: Antiviral activity against Felid herpesvirus 1 infected cat CRFK cells assessed as reduction of virus-induced cytopathic effect after 3 days by colorimetric formazan-based MTS assay; format: functional, organism-based; conditions: Felid alphaherpesvirus 1, CRFK, 72 h
Method in brief: (§2)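 Cells grown to confluency in 96-well plates ([…], Vero for lines 9–10) were infected with 100 CCID50 of virus, and serial compound dilutions were added at infection. Plates were incubated at 37 °C for 3 days, until complete CPE appeared in untreated virus controls.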

[2] = tested on: Feline infectious peritonitis virus; assay: Antiviral activity against Feline Infectious peritonitis virus infected cat CRFK cells assessed as reduction of virus-induced cytopathic effect after 3 days by colorimetric formazan-based MTS assay; format: functional, organism-based; conditions: Alphacoronavirus 1, CRFK, 72 h; method in brief: as §1
[3] = Cytotoxicity against Felis catus (cat) CRFK cells assessed as change in cellular morphology; format: cell-based; conditions: crfk
Method in brief: (§3)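 Uninfected cells were exposed to compound in parallel with the antiviral cultures. The read-out is the minimum cytotoxic concentration that causes a microscopically detectable alteration of normal cell morphology.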

[4] = Inhibition of beta lactamase assessed as increase in time taken for iodine decolorization relative to control; set-up: concentration or dose not given beside the values; conditions: concentration not given here
[5] = Inhibition of beta lactamase assessed as time for decolorization of iodine (reference value: 79.5 secs)
CCRF-CEM = assay: Cytotoxicity against Homo sapiens (human) CEM cells assessed as growth inhibition after 72 hr by coulter counter analysis; format: functional, cell-based
Method in brief: (§4)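 Cells in growth medium were allowed to proliferate with variable compound amounts at 37 °C in a humidified CO2 atmosphere. Incubation ran 48 h for L1210, 72 h for CEM and 96 h for HeLa. Cells were then counted with a Coulter counter.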

L1210 = assay: Cytotoxicity against Mus musculus (mouse) L1210 cells assessed as growth inhibition after 48 hr by coulter counter analysis; format: functional, cell-based; conditions: L1210, 48 h; method in brief: as §4
Influenza A virus = assay: Antiviral activity against Unidentified Influenza A virus (H1N1) infected MDCK cells assessed as reduction of virus-induced cytopathic effect after 3 days by colorimetric formazan-based MTS assay; format: functional, organism-based; conditions: 72 h; method in brief: as §1
[6] = (§5) Cytotoxicity against MDCK cells assessed as change in cellular morphology; format: cell-based, Canis lupus familiaris; conditions: dog, MDCK cells; method in brief: as §3
MDCK = assay: as §5; format: cell-based, Canis lupus familiaris; conditions: dog, mdck; method in brief: as §3
Punta Toro virus = assay: Antiviral activity against Punta Toro virus infected in African green monkey Vero cells assessed as reduction of virus-induced cytopathic effect after 3 days by colorimetric formazan-based MTS assay; format: functional, organism-based; conditions: 72 h; method in brief: as §1
Coxsackievirus B4 [7] = assay: Antiviral activity against Human coxsackievirus B4 infected African green monkey Vero cells assessed as reduction of virus-induced cytopathic effect after 3 days by colorimetric formazan-based MTS assay; format: functional, organism-based; conditions: Enterovirus B, 72 h; method in brief: as §1
Respirovirus muris = assay: Antiviral activity against Sendai virus infected African green monkey Vero cells assessed as reduction of virus-induced cytopathic effect after 3 days by colorimetric formazan-based MTS assay; format: functional, organism-based; conditions: 72 h
[8] = tested on: Mammalian orthoreovirus 1; assay: Antiviral activity against Mammalian orthoreovirus 1 infected African green monkey Vero cells assessed as reduction of virus-induced cytopathic effect after 3 days by colorimetric formazan-based MTS assay; format: functional, organism-based; conditions: Mammalian orthoreovirus 1, Vero, 72 h; method in brief: as §2
Human respirovirus 3 = assay: Antiviral activity against Human parainfluenza virus 3 infected African green monkey Vero cells assessed as reduction of virus-induced cytopathic effect after 3 days by colorimetric formazan-based MTS assay; format: functional, organism-based; conditions: Human respirovirus 3, Vero, 72 h; method in brief: as §2
[9] = Cytotoxicity against Chlorocebus aethiops (African green monkey) Vero cells assessed as change in cellular morphology; format: cell-based; conditions: chlorocebus sabaeus
[10] = tested on: Respiratory syncytial virus; assay: Antiviral activity against Respiratory syncytial virus infected human HeLa cells assessed as reduction of virus-induced cytopathic effect after 3 days by colorimetric formazan-based MTS assay; format: functional, organism-based; conditions: 72 h; method in brief: as §1
[11] = tested on: Vesicular stomatitis virus; assay: Antiviral activity against Vesicular stomatitis virus infected human HeLa cells assessed as reduction of virus-induced cytopathic effect after 3 days by colorimetric formazan-based MTS assay; format: functional, organism-based; conditions: 72 h; method in brief: as §1
Coxsackievirus B4 [12] = assay: Antiviral activity against Human coxsackievirus B4 infected human HeLa cells assessed as reduction of virus-induced cytopathic effect after 3 days by colorimetric formazan-based MTS assay; format: functional, organism-based; conditions: Enterovirus B, 72 h; method in brief: as §1
[13] = (§6) Cytotoxicity against Homo sapiens (human) HeLa cells assessed as change in cellular morphology; format: cell-based; conditions: HeLa cells; method in brief: as §3
HeLa = assay: as §6; format: cell-based; conditions: hela; method in brief: as §3
Human alphaherpesvirus 1 [14] = assay: Antiviral activity against acyclovir-resistant thymidine kinase negative Human herpesvirus 1 strain KOS infected human HEL cells assessed as reduction of virus-induced cytopathic effect after 3 days by colorimetric formazan-based MTS assay; format: functional, organism-based; conditions: Human alphaherpesvirus 1, KOS, 72 h; method in brief: as §1
[15] = tested on: Vesicular stomatitis virus; assay: Antiviral activity against Vesicular stomatitis virus infected human HEL cells assessed as reduction of virus-induced cytopathic effect after 3 days by colorimetric formazan-based MTS assay; format: functional, organism-based; conditions: 72 h; method in brief: as §1
Vaccinia virus = assay: Antiviral activity against Vaccinia virus infected human HEL cells assessed as reduction of virus-induced cytopathic effect after 3 days by colorimetric formazan-based MTS assay; format: functional, organism-based; conditions: Orthopoxvirus vaccinia, 72 h; method in brief: as §1
Human alphaherpesvirus 2 = assay: Antiviral activity against Human herpesvirus 2 strain G infected human HEL cells assessed as reduction of virus-induced cytopathic effect after 3 days by colorimetric formazan-based MTS assay; format: functional, organism-based; conditions: Human alphaherpesvirus 2, strain G, 72 h; method in brief: as §1
[16] = Cytotoxicity against Homo sapiens (human) HEL cells assessed as change in cellular morphology; format: cell-based
Candida albicans = assay: Antifungal activity against Candida albicans assessed as growth inhibition at 50 ug/ml by cup-plate method (reference value: 8 to 10 mm); format: functional; conditions: read-out: DIZ
Aspergillus niger = assay: Antifungal activity against Aspergillus niger assessed as growth inhibition at 50 ug/ml by cup-plate method (reference value: 8 to 10 mm); format: functional; conditions: read-out: DIZ
Salmonella typhi = assay: Antibacterial activity against Salmonella enterica subsp. enterica serovar Typhi assessed as growth inhibition at 50 ug/ml by cup-plate method (reference value: 8 to 10 mm); format: functional; conditions: read-out: DIZ
Proteus vulgaris = assay: Antibacterial activity against Proteus vulgaris assessed as growth inhibition at 50 ug/ml by cup-plate method (reference value: 8 to 10 mm); format: functional; conditions: read-out: DIZ
Escherichia coli = assay: Antibacterial activity against Escherichia coli assessed as growth inhibition at 50 ug/ml by cup-plate method (reference value: 8 to 10 mm); format: functional; conditions: read-out: DIZ
Bacillus subtilis = assay: Antibacterial activity against Bacillus subtilis assessed as growth inhibition at 50 ug/ml by cup-plate method (reference value: 8 to 10 mm); format: functional; conditions: read-out: DIZ
Klebsiella pneumoniae = assay: Antibacterial activity against Klebsiella pneumoniae assessed as growth inhibition at 50 ug/ml by cup-plate method (reference value: 8 to 10 mm); format: functional; conditions: read-out: DIZ
Staphylococcus aureus = assay: Antibacterial activity against Staphylococcus aureus assessed as growth inhibition at 50 ug/ml by cup-plate method (reference value: 8 to 10 mm); format: functional; conditions: read-out: DIZ

In the case of CCN(CC)CN1C(=O)/C(=N/NC(=S)Nc2ccc(OC)cc2)c2cc(Cl)ccc21, the pEC50 (Influenza B virus) was less than 6.10, the pEC50 (Influenza A virus H3N2) was less than 6.10 and the pEC50 (Human alphaherpesvirus 1 [1]) was less than 4.70. The pEC50 (Felid alphaherpesvirus 1) was less than 6.10, the pEC50 [2] was less than 6.10 and the CC50 [3] was 3.6 µM. For the same molecule, the inhibition [4] was 52.6%, the TIME [5] was 0.0466 h and the pIC50 (CCRF-CEM) was 5.16. It also gave a pIC50 (L1210) of 4.96, a pEC50 (Influenza A virus) of less than 6.10 and an MCC [6] of no less than 800 nM. The CC50 (MDCK) was 11.1 µM, the pEC50 (Punta Toro virus) was less than 6.10 and the pEC50 (Coxsackievirus B4 [7]) was less than 6.10. It also gave a pEC50 (Respirovirus muris) of less than 6.10, a pEC50 [8] of less than 6.10 and a pEC50 (Human respirovirus 3) of less than 6.10. It also gave an MCC [9] of 4 µM, a pEC50 [10] of less than 6.10 and a pEC50 [11] of less than 6.10. The pEC50 (Coxsackievirus B4 [12]) was less than 6.10, the MCC [13] was 4 µM and the CC50 (HeLa) was 13.2 µM. It also gave a pEC50 (Human alphaherpesvirus 1 [14]) of less than 4.70, a pEC50 [15] of less than 4.70 and a pEC50 (Vaccinia virus) of less than 4.70. For the same molecule, the pEC50 (Human alphaherpesvirus 2) was less than 4.70, the MCC [16] was 100 µM and the zone of inhibition at 50 µg/mL (Candida albicans) was 11 mm. The zone of inhibition at 50 µg/mL (Aspergillus niger) was 11 mm, the zone of inhibition at 50 µg/mL (Salmonella typhi) was 21 mm and the zone of inhibition at 50 µg/mL (Proteus vulgaris) was 21 mm. For the same molecule, the zone of inhibition at 50 µg/mL (Escherichia coli) was 11 mm, the zone of inhibition at 50 µg/mL (Bacillus subtilis) was 11 mm and the zone of inhibition at 50 µg/mL (Klebsiella pneumoniae) was 11 mm. For the same molecule, the zone of inhibition at 50 µg/mL (Staphylococcus aureus) was 11 mm.
Work on CCN(CC)CN1C(=O)/C(=N/NC(=S)Nc2ccc(Cl)cc2)c2cc(Cl)ccc21 yielded a pEC50 (Influenza B virus) of less than 6.10, a pEC50 (Influenza A virus H3N2) of less than 6.10 and a pEC50 (Human alphaherpesvirus 1 [1]) of less than 4.70. It also gave a pEC50 (Felid alphaherpesvirus 1) of less than 5.40, a pEC50 [2] of less than 5.40 and a CC50 [3] of 9.1 µM. It also gave an inhibition [4] of 44.2%, a TIME [5] of 0.0395 h and a pIC50 (CCRF-CEM) of less than 3.90. For the same molecule, the pIC50 (L1210) was less than 3.90, the pEC50 (Influenza A virus) was less than 6.10 and the MCC [6] was no less than 800 nM. The CC50 (MDCK) was 2.4 µM, the pEC50 (Punta Toro virus) was less than 4.70 and the pEC50 (Coxsackievirus B4 [7]) was less than 4.70. The pEC50 (Respirovirus muris) was less than 4.70, the pEC50 [8] was less than 4.70 and the pEC50 (Human respirovirus 3) was less than 4.70. It also gave an MCC [9] of 100 µM, a pEC50 [10] of less than 4.70 and a pEC50 [11] of less than 4.70. For the same molecule, the pEC50 (Coxsackievirus B4 [12]) was less than 4.70, the MCC [13] was 100 µM and the CC50 (HeLa) was 9.4 µM. For the same molecule, the pEC50 (Human alphaherpesvirus 1 [14]) was less than 4.70, the pEC50 [15] was less than 4.70 and the pEC50 (Vaccinia virus) was less than 4.70. For the same molecule, the pEC50 (Human alphaherpesvirus 2) was less than 4.70, the MCC [16] was 100 µM and the zone of inhibition at 50 µg/mL (Candida albicans) was 21 mm. For the same molecule, the zone of inhibition at 50 µg/mL (Aspergillus niger) was 21 mm, the zone of inhibition at 50 µg/mL (Salmonella typhi) was 21 mm and the zone of inhibition at 50 µg/mL (Proteus vulgaris) was 21 mm. For the same molecule, the zone of inhibition at 50 µg/mL (Escherichia coli) was 21 mm, the zone of inhibition at 50 µg/mL (Bacillus subtilis) was 21 mm and the zone of inhibition at 50 µg/mL (Klebsiella pneumoniae) was 11 mm. It also gave a zone of inhibition at 50 µg/mL (Staphylococcus aureus) of 21 mm.
